≈ marks a conversion by molar mass, not a printed value.
Experiments:
Format in all cases: functional
Acinetobacter baumannii [1] = assay: Antimicrobial activity against Acinetobacter baumannii isolate 31 harboring GyrA Ser83-Leu mutation at pH 7.2
Outline: (§1)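 MIC by agar dilution on Mueller-Hinton agar under standard conditions (pH 7.2), against isolates with characterized gyrA/parC genes. Agar pH was checked after solidifying. Plates for both drugs were prepared the same day from freshly made media, and MICs were determined simultaneously with the pH 5.8 set.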

Acinetobacter baumannii [2] = assay: Antimicrobial activity against Acinetobacter baumannii isolate 30 harboring GyrA Ser83-Leu mutation at pH 7.2; outline: as §1
Acinetobacter baumannii [3] = assay: Antimicrobial activity against Acinetobacter baumannii isolate 34 harboring GyrA Ser83-Leu mutation at pH 5.8
Outline: (§2)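 Agar dilution MIC on Mueller-Hinton agar. For the acidic condition, HCl was added to bring the agar to pH 5.8 before pouring the antibiotic plates, and the pH was checked after the agar set. The standard condition was pH 7.2. Both drugs' plates were made the same day from fresh medium, and MICs were read at the same time.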

Acinetobacter baumannii [4] = assay: Antimicrobial activity against Acinetobacter baumannii isolate 63 harboring GyrA Ser83-Leu and ParC Glu84-Lys mutation at pH 5.8
Outline: (§3)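 Agar dilution MIC on Mueller-Hinton agar acidified to pH 5.8 with HCl before the antibiotic-containing plates were poured. Agar pH was checked after solidifying. Plates were made the same day from fresh medium. Both fluoroquinolones were tested simultaneously against A. baumannii isolates with characterized gyrA/parC genes. MICs are in μg/ml.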

Acinetobacter baumannii [5] = assay: Antimicrobial activity against Acinetobacter baumannii isolate 21 harboring GyrA Ser83-Leu mutation at pH 7.2; outline: as §1
Acinetobacter baumannii [6] = assay: Antimicrobial activity against Acinetobacter baumannii isolate 21 harboring GyrA Ser83-Leu mutation at pH 5.8
Outline: (§4)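 MIC by agar dilution on Mueller-Hinton agar acidified to pH 5.8 with HCl before antibiotic-containing plates were poured. Agar pH was rechecked once the agar had solidified. Isolates had characterized gyrA/parC genes. Plates for both drugs were made the same day from fresh media, and MICs were read in parallel with the standard-pH set.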

Acinetobacter baumannii [7] = assay: Antimicrobial activity against Acinetobacter baumannii isolate 46 harboring GyrA Ser83-Leu and ParC Ser80-Leu mutation at pH 5.8; outline: as §2
Acinetobacter baumannii [8] = assay: Antimicrobial activity against adeB overexpressing Acinetobacter baumannii isolate 68 harboring GyrA Ser83-Leu and ParC Ser80-Leu mutation at pH 5.8; outline: as §3
Acinetobacter baumannii [9] = assay: Antimicrobial activity against Acinetobacter baumannii isolate 3 at pH 7.2; outline: as §1
Acinetobacter baumannii [10] = assay: Antimicrobial activity against Acinetobacter baumannii isolate 32 harboring GyrA Ser83-Leu mutation at pH 5.8; outline: as §2
Acinetobacter baumannii [11] = assay: Antimicrobial activity against Acinetobacter baumannii isolate 43 harboring GyrA Ser83-Leu mutation at pH 7.2; outline: as §2
Acinetobacter baumannii [12] = assay: Antimicrobial activity against Acinetobacter baumannii isolate 66 harboring GyrA Ser83-Leu mutation at pH 7.2
Outline: (§5)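 Agar dilution MIC on Mueller-Hinton agar under standard conditions (pH 7.2). Antibiotic-containing plates were made the same day from freshly prepared medium. Agar pH was checked after solidifying. Both fluoroquinolones were tested simultaneously against A. baumannii isolates with characterized gyrA/parC genes. MICs are in μg/ml.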

Acinetobacter baumannii [13] = assay: Antimicrobial activity against Acinetobacter baumannii isolate 6 at pH 7.2; outline: as §5
Acinetobacter baumannii [14] = assay: Antimicrobial activity against Acinetobacter baumannii isolate 61 harboring GyrA Ser83-Leu and ParC Ser80-Leu mutation at pH 7.2; outline: as §5
Acinetobacter baumannii [15] = assay: Antimicrobial activity against Acinetobacter baumannii isolate 49 harboring GyrA Ser83-Leu and ParC Ser80-Leu mutation at pH 5.8; outline: as §2
Acinetobacter baumannii [16] = assay: Antimicrobial activity against Acinetobacter baumannii isolate 63 harboring GyrA Ser83-Leu and ParC Glu84-Lys mutation at pH 7.2; outline: as §5
Acinetobacter baumannii [17] = assay: Antimicrobial activity against Acinetobacter baumannii isolate 7 at pH 7.2; outline: as §5
Acinetobacter baumannii [18] = assay: Antimicrobial activity against Acinetobacter baumannii isolate 24 harboring GyrA Ser83-Leu mutation at pH 5.8; outline: as §4
Acinetobacter baumannii [19] = assay: Antimicrobial activity against Acinetobacter baumannii isolate 22 harboring GyrA Ser83-Leu mutation at pH 7.2; outline: as §1
Acinetobacter baumannii [20] = assay: Antimicrobial activity against Acinetobacter baumannii isolate 60 harboring GyrA Ser83-Leu and ParC Ser80-Leu mutation at pH 7.2; outline: as §5
Acinetobacter baumannii [21] = assay: Antimicrobial activity against Acinetobacter baumannii isolate 42 harboring GyrA Ser83-Leu mutation at pH 7.2; outline: as §2
Acinetobacter baumannii [22] = assay: Antimicrobial activity against Acinetobacter baumannii isolate 52 harboring GyrA Ser83-Leu and ParC Ser80-Leu mutation at pH 7.2; outline: as §2
Acinetobacter baumannii [23] = assay: Antimicrobial activity against Acinetobacter baumannii isolate 48 harboring GyrA Ser83-Leu and ParC Ser80-Leu mutation at pH 5.8; outline: as §2
Acinetobacter baumannii [24] = assay: Antimicrobial activity against Acinetobacter baumannii isolate 23 harboring GyrA Glu87-Gly mutation at pH 5.8; outline: as §4
Acinetobacter baumannii [25] = assay: Antimicrobial activity against Acinetobacter baumannii isolate 53 harboring GyrA Ser83-Leu and ParC Ser80-Leu mutation at pH 7.2; outline: as §2
Acinetobacter baumannii [26] = assay: Antimicrobial activity against Acinetobacter baumannii isolate 22 harboring GyrA Ser83-Leu mutation at pH 5.8; outline: as §4
Acinetobacter baumannii [27] = assay: Antimicrobial activity against Acinetobacter baumannii isolate 39 harboring GyrA Ser83-Leu mutation at pH 7.2; outline: as §2
Acinetobacter baumannii [28] = assay: Antimicrobial activity against Acinetobacter baumannii isolate 35 harboring GyrA Ser83-Leu mutation at pH 7.2; outline: as §2
Acinetobacter baumannii [29] = assay: Antimicrobial activity against Acinetobacter baumannii isolate 64 harboring GyrA Ser83-Leu and ParC Ser80-Leu mutation at pH 5.8; outline: as §3
Acinetobacter baumannii [30] = assay: Antimicrobial activity against Acinetobacter baumannii isolate 49 harboring GyrA Ser83-Leu and ParC Ser80-Leu mutation at pH 7.2; outline: as §2
Acinetobacter baumannii [31] = assay: Antimicrobial activity against Acinetobacter baumannii isolate 42 harboring GyrA Ser83-Leu mutation at pH 5.8; outline: as §2
Acinetobacter baumannii [32] = assay: Antimicrobial activity against Acinetobacter baumannii isolate 38 harboring GyrA Ser83-Leu mutation at pH 7.2; outline: as §2
Acinetobacter baumannii [33] = assay: Antimicrobial activity against Acinetobacter baumannii isolate 8 at pH 7.2; outline: as §5
Acinetobacter baumannii [34] = assay: Antimicrobial activity against Acinetobacter baumannii isolate 8 at pH 5.8; outline: as §3
Acinetobacter baumannii [35] = assay: Antimicrobial activity against Acinetobacter baumannii isolate 16 at pH 5.8; outline: as §4
Acinetobacter baumannii [36] = assay: Antimicrobial activity against Acinetobacter baumannii isolate 54 harboring GyrA Ser83-Leu and ParC Ser80-Leu mutation at pH 7.2; outline: as §2
Acinetobacter baumannii [37] = assay: Antimicrobial activity against Acinetobacter baumannii isolate 7 at pH 5.8; outline: as §3
Acinetobacter baumannii [38] = assay: Antimicrobial activity against Acinetobacter baumannii isolate 4 at pH 5.8
Outline: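 Agar dilution MIC on Mueller-Hinton agar acidified with HCl before pouring antibiotic plates; agar pH checked after setting. Isolate has characterized gyrA/parC genes. Plates made the same day from fresh medium, and both drugs tested at the same time. Read-out: MIC (μg/ml).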

Acinetobacter baumannii [39] = assay: Antimicrobial activity against Acinetobacter baumannii isolate 57 harboring GyrA Ser83-Leu and ParC Ser80-Phe mutation at pH 7.2; outline: as §5

| SMILES | MIC (Acinetobacter baumannii [1]) | MIC (Acinetobacter baumannii [2]) | MIC (Acinetobacter baumannii [3]) | MIC (Acinetobacter baumannii [4]) | MIC (Acinetobacter baumannii [5]) | MIC (Acinetobacter baumannii [6]) | MIC (Acinetobacter baumannii [7]) | MIC (Acinetobacter baumannii [8]) | MIC (Acinetobacter baumannii [9]) | MIC (Acinetobacter baumannii [10]) | MIC (Acinetobacter baumannii [11]) | MIC (Acinetobacter baumannii [12]) | MIC (Acinetobacter baumannii [13]) | MIC (Acinetobacter baumannii [14]) | MIC (Acinetobacter baumannii [15]) | MIC (Acinetobacter baumannii [16]) | MIC (Acinetobacter baumannii [17]) | MIC (Acinetobacter baumannii [18]) | MIC (Acinetobacter baumannii [19]) | MIC (Acinetobacter baumannii [20]) | other results |
| --- | --- | --- | --- | --- | --- | --- | --- | --- | --- | --- | --- | --- | --- | --- | --- | --- | --- | --- | --- | --- | --- |
| N#Cc1c(N2C[C@@H]3NCCO[C@H]3C2)c(F)cc2c(=O)c(C(=O)O)cn(C3CC3)c12 [FINAFLOXACIN] | 16 µg/mL (≈ 40.2 µM) | 8 µg/mL (≈ 20.1 µM) | 2 µg/mL (≈ 5.02 µM) | 2 µg/mL (≈ 5.02 µM) | 1 µg/mL (≈ 2.51 µM) | 0.25 µg/mL (≈ 0.628 µM) | 2 µg/mL (≈ 5.02 µM) | 4 µg/mL (≈ 10 µM) | 0.12 µg/mL (≈ 0.301 µM) | 1 µg/mL (≈ 2.51 µM) | 16 µg/mL (≈ 40.2 µM) | 16 µg/mL (≈ 40.2 µM) | 0.25 µg/mL (≈ 0.628 µM) | 64 µg/mL (≈ 161 µM) | 2 µg/mL (≈ 5.02 µM) | 64 µg/mL (≈ 161 µM) | 0.25 µg/mL (≈ 0.628 µM) | 2 µg/mL (≈ 5.02 µM) | 8 µg/mL (≈ 20.1 µM) | 64 µg/mL (≈ 161 µM) | MIC (Acinetobacter baumannii [21]): 16 µg/mL (≈ 40.2 µM); MIC (Acinetobacter baumannii [22]): 32 µg/mL (≈ 80.3 µM); MIC (Acinetobacter baumannii [23]): 2 µg/mL (≈ 5.02 µM); MIC (Acinetobacter baumannii [24]): 1 µg/mL (≈ 2.51 µM); MIC (Acinetobacter baumannii [25]): 32 µg/mL (≈ 80.3 µM); MIC (Acinetobacter baumannii [26]): 1 µg/mL (≈ 2.51 µM); MIC (Acinetobacter baumannii [27]): 16 µg/mL (≈ 40.2 µM); MIC (Acinetobacter baumannii [28]): 16 µg/mL (≈ 40.2 µM); MIC (Acinetobacter baumannii [29]): 4 µg/mL (≈ 10 µM); MIC (Acinetobacter baumannii [30]): 16 µg/mL (≈ 40.2 µM); MIC (Acinetobacter baumannii [31]): 2 µg/mL (≈ 5.02 µM); MIC (Acinetobacter baumannii [32]): 16 µg/mL (≈ 40.2 µM); MIC (Acinetobacter baumannii [33]): 0.25 µg/mL (≈ 0.628 µM); MIC (Acinetobacter baumannii [34]): 0.12 µg/mL (≈ 0.301 µM); MIC (Acinetobacter baumannii [35]): 0.12 µg/mL (≈ 0.301 µM); MIC (Acinetobacter baumannii [36]): 32 µg/mL (≈ 80.3 µM); MIC (Acinetobacter baumannii [37]): 0.06 µg/mL (≈ 0.151 µM); MIC (Acinetobacter baumannii [38]): 0.03 µg/mL (≈ 0.0753 µM); MIC (Acinetobacter baumannii [39]): 32 µg/mL (≈ 80.3 µM) |
| O=C(O)c1cn(C2CC2)c2cc(N3CCNCC3)c(F)cc2c1=O [CIPROFLOXACIN] | 8 µg/mL (≈ 24.1 µM) | 8 µg/mL (≈ 24.1 µM) | 128 µg/mL (≈ 386 µM) | > 128 µg/mL | 4 µg/mL (≈ 12.1 µM) | 32 µg/mL (≈ 96.6 µM) | > 128 µg/mL | > 128 µg/mL | 0.12 µg/mL (≈ 0.362 µM) | 32 µg/mL (≈ 96.6 µM) | 32 µg/mL (≈ 96.6 µM) | 32 µg/mL (≈ 96.6 µM) | 0.12 µg/mL (≈ 0.362 µM) | 128 µg/mL (≈ 386 µM) | > 128 µg/mL | > 128 µg/mL | 0.12 µg/mL (≈ 0.362 µM) | 32 µg/mL (≈ 96.6 µM) | 4 µg/mL (≈ 12.1 µM) | 128 µg/mL (≈ 386 µM) | MIC (Acinetobacter baumannii [21]): 16 µg/mL (≈ 48.3 µM); MIC (Acinetobacter baumannii [22]): 128 µg/mL (≈ 386 µM); MIC (Acinetobacter baumannii [23]): > 128 µg/mL; MIC (Acinetobacter baumannii [24]): 32 µg/mL (≈ 96.6 µM); MIC (Acinetobacter baumannii [25]): 128 µg/mL (≈ 386 µM); MIC (Acinetobacter baumannii [26]): 32 µg/mL (≈ 96.6 µM); MIC (Acinetobacter baumannii [27]): 16 µg/mL (≈ 48.3 µM); MIC (Acinetobacter baumannii [28]): 8 µg/mL (≈ 24.1 µM); MIC (Acinetobacter baumannii [29]): > 128 µg/mL; MIC (Acinetobacter baumannii [30]): 128 µg/mL (≈ 386 µM); MIC (Acinetobacter baumannii [31]): > 128 µg/mL; MIC (Acinetobacter baumannii [32]): 32 µg/mL (≈ 96.6 µM); MIC (Acinetobacter baumannii [33]): 0.25 µg/mL (≈ 0.754 µM); MIC (Acinetobacter baumannii [34]): 2 µg/mL (≈ 6.04 µM); MIC (Acinetobacter baumannii [35]): 4 µg/mL (≈ 12.1 µM); MIC (Acinetobacter baumannii [36]): 128 µg/mL (≈ 386 µM); MIC (Acinetobacter baumannii [37]): 2 µg/mL (≈ 6.04 µM); MIC (Acinetobacter baumannii [38]): 1 µg/mL (≈ 3.02 µM); MIC (Acinetobacter baumannii [39]): 128 µg/mL (≈ 386 µM) |

— ChEMBL document CHEMBL1255410, “Activity of the investigational fluoroquinolone finafloxacin against ciprofloxacin-sensitive and -resistant Acinetobacter baumannii isolates” (2010)
